Screening data deposited in PubChem by several laboratories.
Sampled rows, rich in hits. Any-hit rate of the full collection: about 5.6%.
CHOP UPR activ: activators of apoptotic CHOP UPR arm, primary screen, cell-based, CHO-CHOP luciferase reporter, luminescence, uHTS; UPR activation; percent of tunicamycin response over DMSO baseline; activation, % at 10 µM; 330,000 tested, 0.34% active;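 active = at 10 µM dose, activation of 40% or more, normalized to positive control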
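assay system = CHO CHOP reporter cells | amount = 500 CHO-CHOP cells per well | buffer or medium = F12 with 10% FBS | incubation = 16-18 h cell attachment, then 6 h compound exposure, 37 °C | detection = luminescence read with Steady-Glo | read-out = percent activation relative to tunicamycin control | controls = tunicamycin high control, DMSO low control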
GRIN3A LBD mod: binders of NR3A ligand-binding domain, primary screen, biophysical, differential scanning fluorimetry, uHTS. Glutamate receptor ionotropic, NMDA 3A (GRIN3A) ligand-binding domain. NR3A LBD differential scanning fluorimetry, Tm shift; 0% = protein alone, 100% = glycine-bound protein. Tm shift relative to glycine control, % at 25 µM. 340,000 tested, 2.5% active. AID 1259313, 2017;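 active = melting temperature shift of at least 10% of the positive control shift, at one fixed dose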
XBP1 UPR activ: activators of adaptive XBP1 UPR arm, primary screen, cell-based, CHO-XBP1 luciferase reporter, luminescence, uHTS. IRE1-XBP1 UPR activation; percent of tunicamycin response, DMSO as zero. 330,000 tested, 0.33% active. AID 463104, 2010. activation, % at 20 µM;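 active = versus positive control, 20 µM dose yields 30% or more activation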
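Material: IRE1-XBP1 luciferase reporter CHO line / Quantity: one thousand reporter cells per well / Buffer or medium: F12 with 10% serum / Compound: 20 µM single concentration, DMSO 1% / Times: 6 h treatment, 37 °C / Detection: Steady-Glo luciferase glow luminescence, 10 min after reagent addition / Benchmarks: tunicamycin high, DMSO low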
MPTP block: mitochondrial permeability transition pore inhibitors, primary screen, biochemical, isolated mouse mitochondria, absorbance; Ca2+ swelling absorbance, 30 min; inhibition, % at 10 µM; 360,000 tested, 1.4% active;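 active = inhibition of 50% or more, scaled per plate between neutral and stimulator controls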
aDG glyco up: activators of alpha-DG glycosylation, primary screen, uHTS, Pro5-aDG cells, AlphaScreen; alpha-DG glycosylation AlphaScreen (IIH6); 0% Pro5, 100% B10-LARGE cell signal; activation, % at 10 µM; 360,000 tested, 0.22% active; AID 624168, 2012;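 active = activation of at least 8% versus controls, or a plate z-score of at least 8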;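 note: Pro5 are CHO cells carrying HIG-tagged alpha-DG that lacks glycosylation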
CHOP inhibitor: inhibitors of CHOP promoter induction, primary screen, cell-based, unfolded protein response, luciferase reporter. inhibition, % at 10 µM. CHO-K1 CHOP-promoter luciferase, tunicamycin-induced, 15-18 h. AID 2732, 2010. 220,000 tested, 3.8% active;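 active = compounds that reduced the stress-induced luciferase reporter signal by more than about 70% of percent inhibition, limit read from the data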
Each line names hits and unclear results; the compound was inactive in the other large screens.

Cc1ccc(NC(=O)CCSc2nnnn2-c2ccc3c(c2)OCO3)cc1C	CHOP inhibitor 73
Cc1onc(-c2ccccc2)c1-c1nnc(COC(=O)c2ccc(F)cc2)o1	none (no result: CHOP UPR activ, GRIN3A LBD mod, XBP1 UPR activ, CHOP inhibitor)
COc1ccccc1NS(=O)(=O)c1ccc(Cl)c(NC(=O)C(C)N2C(=O)c3ccccc3C2=O)c1 (centres undefined)	none
Cc1cc(OCc2cc(C(=O)N(Cc3nccn3C)C(C)C)no2)cc(C)c1Cl	none (no result: CHOP inhibitor)
COc1ccccc1-c1cccc([C@@H]2C[C@H]3[C@@H](CN2)CON3C)c1	none (no result: CHOP UPR activ, XBP1 UPR activ, CHOP inhibitor)
Cc1ccc(NC(=O)CCC(=O)N/N=C/c2ccccc2O)cc1	none (no result: CHOP inhibitor)
COc1ccccc1/C=C/C(=O)/C=C/c1ccccc1O	CHOP inhibitor 101.4 (no result: CHOP UPR activ, XBP1 UPR activ)
COc1ccc([C@@H]2[C@@H]3C(=O)N(C(C)(C)C)C(=O)[C@@H]3[C@]3(C)C(=O)N(c4cccc(Br)c4)C(=O)N23)cc1	none (no result: CHOP inhibitor)
O=C(Nc1ccc(C(=O)N2CCOCC2)cc1)c1cnn2c(C(F)F)cc(-c3ccccc3)nc12	none
Nc1nonc1-n1nnc(C(=O)N/N=C/C=C/c2ccccc2)c1CSC1=NCCS1	GRIN3A LBD mod 16
C=CCNC(=S)NNC(=O)C(CCCC)CC(C)O (centres undefined)	none
COc1ccc(S(=O)(=O)N(C)C[C@H]2OCCCC[C@@H](C)Oc3ccc(NC(=O)CCC(F)(F)F)cc3C(=O)N([C@H](C)CO)C[C@@H]2C)cc1	none (no result: CHOP UPR activ, GRIN3A LBD mod, XBP1 UPR activ, CHOP inhibitor)
CCOc1ccc(/C=N/NC(=O)c2ccccc2NC(=O)c2ccc(OC)cc2)cc1	GRIN3A LBD mod 15
Cc1ccc(Nc2nc(N)c([N+](=O)[O-])c(NCc3ccco3)n2)cc1C	CHOP inhibitor 79.3
O=C(Nc1nc(-c2ccc(F)c(F)c2)cs1)c1cnccn1	none
N#Cc1ncc(-c2ccc3c(c2)OCCOCCOCCOCCOCCO3)nc1C#N	CHOP inhibitor 106
CCS(=O)(=O)C1=NSC2=NC(=O)/C(=C\c3ccc(OC(=O)c4ccco4)cc3)C(=N)N21	none (no result: CHOP inhibitor)
COCCNC(=O)c1cccc2c(-c3ccnn3C)coc12	none (no result: CHOP UPR activ, GRIN3A LBD mod, XBP1 UPR activ, CHOP inhibitor)
O=C(NCCCN1CCOCC1)c1ccc(-n2nc(C(F)(F)F)cc2-c2cccs2)cc1	CHOP inhibitor 76
Cc1ccnc(NC(=O)CCC(=O)N(CC(=O)NCC2CCCO2)Cc2ccc(F)cc2)c1 (centres undefined)	GRIN3A LBD mod 10.8
COc1cc(C(c2nnnn2C2CCCC2)N2CCN(C)CC2)cc(OC)c1OC (centres undefined)	none
O=C1C2C3C=CC(C4CC34)C2C(=O)N1Cc1ccccc1 (centres undefined)	none
O=S(Cc1ccccc1)CC(O)(c1ccc(Cl)cc1)c1ccc(Cl)cc1 (centres undefined)	CHOP inhibitor 85
Cc1ccc(NC(=O)C2CCC(N3C(=O)C4CCCCC4C3=O)CC2)cc1 (centres undefined)	none (no result: CHOP inhibitor)
CCCc1c(C(=O)N/N=C/c2cccc3ccccc23)nnn1-c1nonc1N	GRIN3A LBD mod 40 (no result: CHOP inhibitor)
Cc1nn(CC(=O)NCc2ccc(OC(C)C)cc2)c(=O)c2cc(-c3ccccc3)nn12	none (no result: CHOP inhibitor)
O=C(O)c1cccc(NC(=S)NC(NC(=O)c2cccc([N+](=O)[O-])c2)C(Cl)(Cl)Cl)c1 (centres undefined)	none
COc1ccc(N2CCN(C(=O)CN3CCN(c4nc(-c5ccc(F)cc5)cs4)CC3)CC2)cc1	CHOP inhibitor 80
Cc1cc(C)cc(N(CC(=O)NCc2ccco2)C(=O)CCC(=O)Nc2ccccn2)c1	GRIN3A LBD mod 17 (no result: CHOP UPR activ, XBP1 UPR activ)
C/C=C/c1ccc(OCCCCOc2ccccc2C(C)=O)c(OC)c1	GRIN3A LBD mod 18
Cn1cccc1-c1nc2ccc(NC(=O)c3ccc([N+](=O)[O-])cc3)cc2[nH]1	GRIN3A LBD mod 27
CN(C)c1c2ccccc2nc2c(F)c(F)c(F)c(F)c12	CHOP inhibitor 70
C[C@@H]1CN([C@H](C)CO)C(=O)c2cc(NC(=O)Nc3ccc(C(F)(F)F)cc3)ccc2O[C@H]1CN(C)S(=O)(=O)c1cccs1	GRIN3A LBD mod 17.4 (no result: CHOP inhibitor)
CC(C)Sc1nc2c(cnn2-c2ccccc2)c(=O)[nH]1	CHOP inhibitor 72
CCCCCSc1nc2c(cnn2-c2ccccc2)c(=O)[nH]1	CHOP inhibitor 71
COc1ccc(CNC(=O)COC(=O)C2CCC(C(C)(C)C)CC2)cc1 (centres undefined)	CHOP inhibitor 90
COc1ccc(C(=O)NNC(=O)c2ccc(C(C)(C)C)cc2)cc1	CHOP inhibitor 84.0
Cc1ccc2c(c1)/C(=N/OS(=O)(=O)c1ccccc1)CCS2	none (no result: CHOP inhibitor)
CCOC(=O)c1ccc(-n2c(C)nc3c(cnn3-c3ccc(Cl)cc3)c2=O)cc1	CHOP inhibitor 76
CCOC(=O)c1ccc(NC(=O)C(=O)NCc2ccc(/C=C(/C#N)C(=O)NCCOC)o2)cc1	CHOP inhibitor 72
CC(C)c1ccc(NC(=O)CCCN2C(=S)NC(C)(C)CC2C)cc1 (centres undefined)	none
CC(=O)Nc1ccc(S(=O)(=O)Nc2nc3ccccc3nc2N2CCCC2)cc1	none
Cc1ccc(-n2c(SCC(=O)c3c(N)n(C)c(=O)n(C)c3=O)nc3sc4c(c3c2=O)CCCC4)c(C)c1	CHOP inhibitor 73
Cc1ccc2nc(SCC(=O)c3ccc4c(c3)OCO4)[nH]c2c1	none
COc1ccc(S(=O)(=O)N(C)CC(=O)NC2CCCCC2)cc1Cl	GRIN3A LBD mod 11.2
CCCCN(CC)c1nc(-c2ccncc2)nc2ccccc12	CHOP inhibitor 79.6
NNC(=O)c1cc(-c2ccc(O)cc2)nc2ccc(Br)cc12	GRIN3A LBD mod 11
COc1ccc(Cl)cc1Nc1ncnc2sc(C)c(S(=O)(=O)N3CCC(C)CC3)c12	GRIN3A LBD mod 10
COc1ccc(NCc2nnc(SCC(=O)Nc3nc(-c4ccccc4)cs3)n2-c2ccccc2)cc1	GRIN3A LBD mod 12
COc1ccc(CCn2c(=N)c(C(=O)NCCN3CCOCC3)cc3c(=O)n4ccccc4nc32)cc1OC	GRIN3A LBD mod 15 (no result: CHOP inhibitor)
Cc1cc2nc(CCN(Cc3cccnc3)C(=S)Nc3ccc(F)cc3)[nH]c2cc1C	GRIN3A LBD mod 26.7
OCC[C@@H]1C[C@H](O)[C@@H](O)[C@@]2(OCCc3cc(Cl)ccc32)O1	none (no result: CHOP UPR activ, GRIN3A LBD mod, XBP1 UPR activ, CHOP inhibitor)
CCOc1ccc(/C=N/n2c(COc3ccccc3)n[nH]c2=S)cc1OC	GRIN3A LBD mod 14.9 (no result: CHOP inhibitor)
COC(=O)c1cnn(-c2ccccc2)c1/C=N/NC(=S)Nc1ccc(Cl)cc1	GRIN3A LBD mod 12.6
CCN(CCc1ccccc1)c1ccc2c(c1)C1CC2CCN1Cc1ccccc1 (centres undefined)	none (no result: CHOP UPR activ, GRIN3A LBD mod, XBP1 UPR activ, CHOP inhibitor)
CCCCc1nnc(NC(=O)C(C)Sc2nc(O)c(Cc3ccccc3)c(=O)[nH]2)s1 (centres undefined)	none
O=C(c1ccc(O)cc1)c1ccc(Cl)cc1	CHOP inhibitor 83
